Common to all, as to experiment: NCI-60 single-dose antiproliferative screen
What all share (type): cell-based

One assay deals with SN12C. Particulars: Homo sapiens, 48 h, read-out: growth percent. The essentials: (§1)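 Cells grown in RPMI 1640 with 5% FBS and 2 mM L-glutamine, plated and held 24 h at 37 °C; time-zero plates TCA-fixed. DMSO stocks were diluted in gentamicin-containing medium to a final 10^-5 M, with a DMSO-only control. Exposure 48 h, 5% CO2. Adherent cells TCA-fixed 1 h at 4 °C, stained with 0.4% SRB, solubilised in 10 mM Trizma base, read at 515 nm. Growth percent derived from ODtzero, ODtest and ODctrl.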

The subject of a further assay is ACHN. The following applies: Homo sapiens, 48 h, read-out: growth percent. The essentials: (§2)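 NCI-60 protocol. Lines were grown in RPMI 1640 with 5% FBS and 2 mM L-glutamine, plated and incubated 24 h at 37 °C; time-zero plates were TCA-fixed. The test compound was dissolved in DMSO, diluted in medium with 50 μg/mL gentamicin and given once at a final 10^-5 M (DMSO control) for 48 h. Cells were fixed with cold TCA (1 h, 4 °C) and stained with 0.4% SRB in 1% acetic acid for 10 min. Dye was dissolved in 10 mM Trizma base and read at 515 nm. Growth percent was calculated from time-zero, test and control ODs.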

For another assay, the system named is M14. The following applies: Homo sapiens, M14, 48 h, read-out: growth percent. The essentials: as §2
For another assay, the system named is MDA-MB-231 ATCC. Particulars: Homo sapiens, MDA-MB-231, 48 h, read-out: growth percent. The essentials:
as §2

The next assay concerns DU-145. The following applies: Homo sapiens, DU-145, 48 h, read-out: growth percent. The gist of the method:
as §2

A further assay concerns NCI-H322M. The following applies: Homo sapiens, 48 h, read-out: growth percent. The gist of the method:
as §2

In the next assay the test system is CCRF-CEM. Particulars: Homo sapiens, 48 h, read-out: growth percent. The gist of the method: as §2
A further assay relates to OVCAR-8. Particulars: Homo sapiens, OVCAR-8, 48 h, read-out: growth percent. The essentials: as §2
The test system of another assay is IGROV1. The following applies: Homo sapiens, IGROV-1, 48 h, read-out: growth percent. The gist of the method: as §2
A further assay deals with OVCAR-3. Particulars: Homo sapiens, OVCAR-3, 48 h, read-out: growth percent. The essentials: as §2
The next assay concerns SNB-75. The following applies: Homo sapiens, SNB-75, 48 h, read-out: growth percent. The gist of the method: as §1
For another assay, the system named is SW-620. Particulars: Homo sapiens, SW-620, 48 h, read-out: growth percent. The essentials: as §1
A further assay deals with SK-MEL-28. The following applies: Homo sapiens, SK-MEL-28, 48 h, read-out: growth percent. The gist of the method:
as §1

The subject of the next assay is HOP-62. The following applies: Homo sapiens, HOP-62, 48 h, read-out: growth percent. The gist of the method:
as §2

Another assay has as its system SF-539. The following applies: Homo sapiens, SF-539, 48 h, read-out: growth percent. The essentials: as §1
Another assay deals with SF-268. Particulars: Homo sapiens, SF-268, 48 h, read-out: growth percent. The gist of the method:
as §2

Another assay relates to A549/ATCC. The following applies: Homo sapiens, A549, 48 h, read-out: growth percent. The essentials:
as §2

The subject of another assay is UACC-257. The following applies: Homo sapiens, UACC-257, 48 h, read-out: growth percent. The essentials: as §1
The next assay deals with OVCAR-4. The following applies: Homo sapiens, OVCAR-4, 48 h, read-out: growth percent. The gist of the method: as §2
The next assay has as its system MOLT-4. Particulars: Homo sapiens, MOLT-4, 48 h, read-out: growth percent. The essentials:
as §2

On to `COc1cc(CNC(=O)CCCC/C=C/C(C)C)ccc1OCc1cn(-c2ccccc2F)nn1` [14i, (E)-N-(4-((1-(2-Fluorophenyl)-1H-1,2,3-triazol-4-yl)methoxy)-3-methoxybenzyl)-8-methylnon-6-enamide], for which the activity at 10 µM in the assay with SN12C is 92.7%; in the assay with ACHN, 83%; with M14, 96.8%; with MDA-MB-231 ATCC, 78.7%; with DU-145, 106%; with NCI-H322M, 90.2%. Besides, the activity at 10 µM was found to be 88.6% with CCRF-CEM; 94.5% in the assay with OVCAR-8; 101% in the assay on IGROV1; 97.5% in the assay on OVCAR-3; 88.1% with SNB-75; 98.1% in the assay on SW-620. Further, the activity at 10 µM with SK-MEL-28 came to 107%; in the assay with HOP-62 it was 85%; in the assay with SF-539, 105%; in the assay on SF-268, 95%; in the assay on A549/ATCC, 91.3%; with UACC-257 it was 95%. Besides, the activity at 10 µM with OVCAR-4 came to 84.2%; in the assay on MOLT-4, 90.9%.

With `COc1cc(CNC(=O)CCCC/C=C/C(C)C)ccc1OCc1cn(-c2ccc(Cl)c(Cl)c2)nn1` [14d, (E)-N-(4-((1-(3,4-Dichlorophenyl)-1H-1,2,3-triazol-4-yl)methoxy)-3-methoxybenzyl)-8-methylnon-6-enamide], the activity at 10 µM with SN12C came out at 113%; in the assay on M14, 92.7%; in the assay with MDA-MB-231 ATCC it was 87.3%; with DU-145, 86.5%; with NCI-H322M, 93.2%; with CCRF-CEM, 84.7%. Further, the activity at 10 µM was determined as 91% with OVCAR-8; 104% in the assay with IGROV1; 92.4% in the assay with OVCAR-3; 79.1% in the assay with SNB-75; 96.1% with SW-620; 104% in the assay on SK-MEL-28. Besides, the activity at 10 µM amounted to 90.4% in the assay with HOP-62; 96.1% in the assay with SF-539; 93.3% in the assay with SF-268; 85.9% in the assay with A549/ATCC; 89.2% in the assay on UACC-257; 69.5% in the assay with OVCAR-4. In addition, the activity at 10 µM with MOLT-4 is 86.4%.

Turning to `COc1cc(CNC(=O)CCCC/C=C/C(C)C)ccc1OCc1cn(-c2cc(OC)c(OC)c(OC)c2)nn1` [14m, (E)-N-(3-Methoxy-4-((1-(3,4,5-trimethoxyphenyl)-1H-1,2,3-triazol-4-yl)methoxy)benzyl)-8-methylnon-6-enamide], the activity at 10 µM worked out at 102% in the assay with SN12C; 94.5% in the assay on M14; 92.7% in the assay on MDA-MB-231 ATCC; 85.4% in the assay on DU-145; 89.1% with NCI-H322M; 96.3% with CCRF-CEM. Further, the activity at 10 µM in the assay on OVCAR-8 amounted to 88.2%; in the assay on IGROV1, 103%; in the assay with OVCAR-3 it was 103%; in the assay on SNB-75, 95.2%; in the assay with SW-620, 102%; in the assay on SK-MEL-28 it was 108%. Also, the activity at 10 µM with HOP-62 came to 90.7%; in the assay with SF-539 it was 92%; with SF-268, 90.5%; in the assay on A549/ATCC it was 91%; in the assay on UACC-257 it was 93.6%; in the assay with OVCAR-4 it was 103%. In the assay with MOLT-4, the activity at 10 µM is 92%.

Turning to `CCc1ccc(-n2cc(COc3ccc(CNC(=O)CCCC/C=C/C(C)C)cc3OC)nn2)cc1` [14o, (E)-N-(4-((1-(4-Ethylphenyl)-1H-1,2,3-triazol-4-yl)methoxy)-3-methoxybenzyl)-8-methylnon-6-enamide], the activity at 10 µM with SN12C turned out to be 98.5%; in the assay on M14 it was 99.8%; in the assay on MDA-MB-231 ATCC, 88%; in the assay with DU-145, 93.8%; in the assay with NCI-H322M, 90.5%; in the assay with CCRF-CEM, 86.8%. The activity at 10 µM worked out at 91.1% in the assay with OVCAR-8; 102% in the assay with IGROV1; 101% in the assay with OVCAR-3; 92.6% in the assay with SNB-75; 103% in the assay with SW-620; 115% in the assay with SK-MEL-28. Moreover, the activity at 10 µM came to 94.5% in the assay on HOP-62; 104% in the assay with SF-539; 93% in the assay with SF-268; 88.3% in the assay on A549/ATCC; 86.4% in the assay with UACC-257; 89% with OVCAR-4. Also, the activity at 10 µM with MOLT-4 is 79.6%.

On to `COc1cc(CNC(=O)CCCC/C=C/C(C)C)ccc1OCc1cn(-c2ccccc2OC)nn1` [14l, (E)-N-(3-Methoxy-4-((1-(2-methoxyphenyl)-1H-1,2,3-triazol-4-yl)methoxy)benzyl)-8-methylnon-6-enamide], for which the activity at 10 µM turned out to be 98% in the assay with SN12C; 96.7% in the assay on M14; 95.8% in the assay with MDA-MB-231 ATCC; 83.1% with DU-145; 92.2% with NCI-H322M; 83.7% in the assay on CCRF-CEM. The activity at 10 µM in the assay with OVCAR-8 worked out at 82.2%; in the assay with IGROV1, 104%; in the assay with OVCAR-3, 103%; in the assay on SNB-75 it was 103%; in the assay on SW-620 it was 97%; in the assay on SK-MEL-28, 116%. The activity at 10 µM was determined as 88.7% with HOP-62; 106% with SF-539; 92.6% in the assay on SF-268; 86% in the assay on A549/ATCC; 85.2% in the assay with UACC-257; 100% with OVCAR-4. Moreover, the activity at 10 µM with MOLT-4 turned out to be 79.7%.

Regarding `COc1cc(CNC(=O)CCCC/C=C/C(C)C)ccc1OCc1cn(-c2ccc(C(F)(F)F)cc2)nn1` [14g, (E)-N-(3-Methoxy-4-((1-(4-(trifluoromethyl)phenyl)-1H-1,2,3-triazol-4-yl)methoxy)benzyl)-8-methylnon-6-enamide], the activity at 10 µM in the assay on SN12C came out at 65.6%; in the assay on M14, 97.5%; in the assay on MDA-MB-231 ATCC, 75.2%; in the assay on DU-145 it was 62.2%; in the assay with NCI-H322M, 96.2%; in the assay on CCRF-CEM it was 68.8%. The activity at 10 µM in the assay on OVCAR-8 is 41.1%; with IGROV1, 58.7%; in the assay with OVCAR-3, 107%; with SNB-75, 49.7%; in the assay on SW-620 it was 41.3%; in the assay with SK-MEL-28, 107%. Moreover, the activity at 10 µM came out at 64.6% in the assay on HOP-62; 81.9% in the assay with SF-539; 87.8% with SF-268; 49% in the assay with A549/ATCC; 98.2% in the assay on UACC-257; 98.6% in the assay with OVCAR-4. The activity at 10 µM in the assay with MOLT-4 is 80.3%.

Source of the values: PMC9476207 (ACS Omega, 2022).
